Screening results: PubChem BioAssay, several laboratories
Compounds with a hit are over-represented: about 1.7% of the library has one in this group of screens.
Scp-1 inhibitor: Scp-1 (human) phosphatase inhibition; Recombinant Scp1, phosphopeptide, malachite green phosphate absorbance; inhibition, % at 20 µM; hit rate 0.88% among 340,000;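 active = inhibition above about 50% at 20 µM, limit read from the data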;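 also: plate controls were DMSO wells with enzyme for no effect and wells lacking enzyme for full effect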
Target sequence (Q9GZU7 76-261 limits assumed): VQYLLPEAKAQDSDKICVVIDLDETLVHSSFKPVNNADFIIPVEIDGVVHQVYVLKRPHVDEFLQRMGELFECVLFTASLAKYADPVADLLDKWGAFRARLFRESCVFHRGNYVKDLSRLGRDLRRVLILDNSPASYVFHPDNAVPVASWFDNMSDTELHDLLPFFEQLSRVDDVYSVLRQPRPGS
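Material – SCP-1 phosphatase catalytic domain, residues 76-261 · Buffer or medium – Acidic Tris acetate buffer with magnesium and detergent · Also added – Phospho 17-mer peptide substrate · Compound – single 20 µM dose, 1% DMSO · Times – 45 min room-temperature reaction, 5 min colour, 30 min stabiliser · Technique – Phosphate-binding colour reagent, absorbance read at 630 nm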
SUMO1 PPI mod: modulators of human SUMO1-mediated protein-protein interactions | P63165 | SUMO1 binding to a labelled peptide, TR-FRET, 1 h | inhibition, % at 20 µM | hit rate 0.33% among 360,000; in the data active = inhibition above about 37%
Target sequence (P63165 whole entry, looked up): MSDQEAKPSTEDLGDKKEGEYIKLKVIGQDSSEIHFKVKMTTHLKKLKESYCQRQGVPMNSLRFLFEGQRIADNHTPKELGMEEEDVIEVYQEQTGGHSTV
Casp6 inh: inhibitors of human caspase-6; purified caspase-6, Z-VEID-R110 cleavage fluorescence; inhibition, % at 12.5 µM; hit rate 0.53% among 350,000;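 active = mean inhibition across replicates at least about 35%, with every replicate also reaching that limit, limit read from the data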;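 also: 0% = median of neutral control wells and 100% = no fluorescence left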
Target sequence (P55212 24-179 limits assumed): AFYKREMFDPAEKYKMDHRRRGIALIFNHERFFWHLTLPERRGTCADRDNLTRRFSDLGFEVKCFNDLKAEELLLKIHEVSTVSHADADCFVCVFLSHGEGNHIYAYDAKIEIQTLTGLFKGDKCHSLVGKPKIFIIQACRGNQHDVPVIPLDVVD
Target sequence (P55212 194-293 limits assumed): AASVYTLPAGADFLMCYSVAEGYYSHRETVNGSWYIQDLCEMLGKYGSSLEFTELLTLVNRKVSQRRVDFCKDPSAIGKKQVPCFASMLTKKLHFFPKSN
DNMT1 inh: blocks human DNA methyltransferase DNMT1; P26358; DNMT1 molecular beacon, Hinp1I cleavage, fluorescence; inhibition (reported as % activation of signal), % at 10 µM; hit rate 0.83% among 360,000; AID 588458; in the data active = inhibition above about 50%
LMPTP block: blocks human LMPTP phosphatase; P24666; recombinant LMPTP-A, OMFP fluorogenic substrate, fluorescence intensity; inhibition, % at 20 µM; hit rate 0.22% among 360,000; AID 651560;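 active = compounds that cut the enzyme signal by at least half of the control window in the single-dose screen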;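 also: plate controls were DMSO wells with enzyme plus substrate for no effect and substrate without enzyme for full effect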
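Assay system: LMPTP-A enzyme. Input: 0.625 nM LMPTP-A final. Probe or stimulus: 400 µM OMFP. Compound dosing: single 20 µM dose. Schedule: 50 min dark incubation at room temperature. Detection: fluorescence intensity of OMFP turnover product. Read-out: percent inhibition versus substrate-only and uninhibited controls. Benchmarks: no-enzyme low control, uninhibited high control.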
STEP inh: inhibitors of human striatal-enriched phosphatase STEP; P54829; recombinant STEP, OMFP fluorogenic substrate, fluorescence; inhibition, % at 20 µM; hit rate 0.25% among 360,000;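 active = inhibition at 20 µM, scaled per plate between control wells, above about 37%, limit read from the data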;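 also: 0% = DMSO with enzyme and substrate and 100% = substrate only without enzyme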
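Assay system: isolated STEP enzyme. Buffer or medium: pH 6.0 Bis-Tris with DTT and Tween 20. Also added: fluorogenic phosphatase substrate OMFP at 25 µM final. Dosing: 20 µM, 1% DMSO. Timing: 20 min reaction, room temperature, in the dark. Measured by: fluorescence intensity, excitation 480 nm, emission 540 nm. Evaluation: normalized % inhibition.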
Scp-1 conf: confirmation of human Scp-1 phosphatase inhibitors; shares compounds with Scp-1 inhibitor; recombinant SCP-1 catalytic domain, phosphate release, malachite green absorbance; inhibition, % at 20 µM; hit rate 61% among 2,500;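 also: plate controls were DMSO with enzyme for no effect and buffer wells lacking enzyme for full effect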
MG interference: counter-screen for Scp-1 inhibitors: colorimetric interference; shares compounds with Scp-1 inhibitor; Colorimetric interference counterscreen, malachite green absorbance 630 nm; apparent inhibition (interference), % at 20 µM; 2,500 tested, under 10 active; AID 540313;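 also: compounds added after enzyme reaction finished so only phosphate colour detection is probed; plate controls were DMSO wells with completed Scp-1 reaction for no effect and substrate wells lacking enzyme for full effect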
Scp-1 Tm shift: validation of human Scp-1 inhibitors by thermal shift binding | hit rate 25% among 1,500 | Recombinant SCP1, Sypro Orange thermal shift Tm | thermal shift relative to vanadate control, % at 40 µM | shares compounds with Scp-1 inhibitor;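 active = substances whose mean melting-temperature shift, as a percentage of the reference inhibitor's shift, reaches about 5.3%, limit read from the data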;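 also: 0% = Tm of DMSO wells and 100% = Tm with sodium orthovanadate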
Starred values were filed as active, the others as inactive; . = no result shown.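 The calls were made as follows, unless noted: active = inhibition of at least 30% at 20 µM; inactive = the rest.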

SMILES	Scp-1 inhibitor	SUMO1 PPI mod	Casp6 inh	DNMT1 inh	LMPTP block	STEP inh	Scp-1 conf	MG interference	Scp-1 Tm shift
COC(=O)c1ccccc1S(=O)(=O)N1CCC(C(=O)OCC(=O)NCC(F)(F)F)CC1	-1	2	1	0	-2	10	.	.	.
O=C(O)Cc1ccc(S(=O)(=O)N2CCCC2)s1	93*	10	32	67*	2	18	58*	-22	0
O=C(N/N=C/c1cc(Cl)cc([N+](=O)[O-])c1O)c1cc(-c2ccccn2)nc2ccccc12	104*	11	-1	-9	0	15	88*	-10	12*
COc1ccc(/C=C(\NC(=O)c2ccccc2)C(=O)OC[C@@H]2CCC[N+]3(C)CCCCC23)cc1OC (stereo not given in full)	102*	-8	1	1	-1	-1	89*	-11	-16
Cn1c(=O)c(=O)n(C)c2cc(S(=O)(=O)N3CCCC3C(=O)Nc3ccccc3F)ccc21 (stereo not given)	0	-1	0	0	0	0	-7	-7	.
Cc1c(C(=O)c2ccc(Cl)c([N+](=O)[O-])c2)c2ccccn2c1CCC#N	-3	-20	.	0	2	-1	.	.	.
N#C/C(=C\c1cc2c(cc1Br)OCO2)c1ccc(C(=O)O)cc1	52*	-16	0	0	0	3	68*	-5	-1
Cn1c(SCc2cc(=O)n3cc(Br)ccc3n2)nnc1C1COc2ccccc2O1 (stereo not given)	61*	-17	.	35	0	3	41*	-21	-17
COc1cccc(CN2CCN(Cc3cccc4nonc34)CC2CCO)c1 (stereo not given)	-2	-10	-2	-2	2	1	.	.	.
Fc1ccc2cnc(-c3ccccc3)c(-c3cccc(C(F)(F)F)c3)c2c1	65*	0	5	11	3	0	6	-6	.
C[C@H]1CN([C@@H](C)CO)S(=O)(=O)c2ccc(-c3cccnc3)cc2O[C@@H]1CN(C)C(=O)NC1CCCCC1	.	.	1	.	.	.	.	.	.
CCCCn1c(N)c(N(CCC(C)C)C(=O)c2cc(Cl)nc3ccccc23)c(=O)[nH]c1=O	0	0	-1	-3	-1	-2	.	.	.
COc1ccc(S(=O)(=O)N[C@H]2CC[C@H](CC(=O)NCCc3ccncc3)O[C@@H]2CO)cc1	.	.	-3	.	.	.	.	.	.
Cc1ccc(S(=O)C(c2ccccc2)c2ccccc2)cc1 (stereo not given)	-5	5	-3	-1	-1	0	.	.	.
CC1CCC(C(C)C)C(OCC[N+](C)(C)C)C1 (stereo not given)	58*	2	1	5	-3	-2	-10	-10	.
CC(C)C[C@@H](CN1C(=O)C(=O)NC[C@@H]1CC(C)C)NC(=O)Cc1ccccc1	-3	4	0	2	0	1	-8	-8	.
CCC(=O)c1ccc(OCC(=O)Nc2cc(S(=O)(=O)N3CCCCC3)ccc2N2CCN(CC)CC2)cc1	106*	9	-1	0	-2	0	-18	-14	.
CC1CCN(S(=O)(=O)c2ccc(NC(=O)Cc3cccs3)cc2)CC1	77*	2	.	25	3	0	60*	-26	5.8*
COc1ccc2c(c1)c(=O)oc1cc(OCC(=O)NC3CCCCC3)ccc12	70*	-17	.	52*	4	6	56*	-15	-16
NS(=O)(=O)c1ccc(NS(=O)(=O)c2ccc(NC(=O)c3ccc(-c4ccccc4)cc3)cc2)cc1	29	8	.	23	38	13	.	.	.
O=C(N/N=C/c1cccc(OC2CSC2)c1)c1ccccc1O	96*	1	.	-2	42	21	59*	-16	-9
COc1ccc(S(=O)(=O)N(C)C[C@H]2Oc3ccc(NS(=O)(=O)c4ccccc4)cc3C(=O)N([C@H](C)CO)C[C@@H]2C)cc1	59*	-6	3	0	-1	0	5	-10	.
Cc1cc(Cl)ccc1OCC(=O)N[C@@H](Cc1ccccc1)c1nc2ccccc2[nH]1	86*	-3	.	7	-2	1	36*	-10	-24
COc1ccc(CN(C)C(=O)C(CCSC)NS(=O)(=O)c2ccc3c(c2)OCCO3)c(OC)c1OC (stereo not given)	-10	2	2	3	0	1	.	.	.
C=CCn1cnc2c(c1=O)c1nc3ccccc3nc1n2/N=C/c1cccc(OC)c1OC	96*	-5	0	18	13	27	62*	-16	3
SMILES	Scp-1 inhibitor	SUMO1 PPI mod	Casp6 inh	DNMT1 inh	LMPTP block	STEP inh	Scp-1 conf	MG interference	Scp-1 Tm shift
COc1ccc(OC)c(Cc2nnc(CCC(=O)NCc3nc4ccccc4s3)o2)c1	63*	3	3	-3	0	1	-18	-13	.
COC(=O)[C@H](C)NC(=O)c1cc2c(cn1)[nH]c1ccccc12	-2	1	-3	1	3	8	.	.	.
O=C(COC(=O)/C=C/c1cccc(F)c1)NNC(=O)c1ccccc1	-1	-6	-1	0	0	1	.	.	.
C=CCC[C@@H](Cc1ccc(F)cc1)C(=O)OC[C@H](Cc1c[nH]c2ccccc12)NC(=O)[C@@H](CC=C)CC(=O)N[C@H](CO)Cc1ccccc1	-8	-1	3	6	1	-3	.	.	.
COc1ccc(NC(=O)N(C)C[C@H]2Oc3ccc(NC(=O)Nc4c(C)noc4C)cc3C(=O)N([C@H](C)CO)C[C@@H]2C)cc1	62*	7	1	4	0	2	-3	-20	.
CCC(C)(C)n1nnnc1C(c1ccc(C)cc1)N1CCN(Cc2ccc3c(c2)OCO3)CC1 (stereo not given)	66*	1	.	2	-1	-11	-17	-21	.
Fc1cc(F)cc(-c2c(-c3ccccc3)ncc3ccc(F)cc23)c1	85*	7	4	27	4	0	38*	-13	-25
CO/N=C(\C(=O)N[C@@H]1C(=O)N2C(C(=O)O)=C(COC(N)=O)CS[C@H]12)c1ccco1	70*	21	24	35	-1	7	67*	-10	8.0*
CCc1ccc(NC(=O)Nc2cnccn2)cc1	-11	3	0	-1	-2	0	.	.	.
COc1cccc(OCC(=O)NNC(=O)c2cccs2)c1	-6	-1	.	1	1	2	.	.	.
CCOc1ccc(NC(=O)c2cc3cc4ccc(OC)cc4nc3o2)cc1	55*	1	.	47	22	32	41*	-10	-7
C[N+]1(CN2C(=O)C3C4C=CC(C4)C3C2=O)CCCCC1 (stereo not given)	103*	-3	-62	3	-3	-2	89*	-7	3
